PP1 inh: counter-screen for PP5 inhibitors: inhibitors of human PP1-alpha. inhibition, % at 6.7 µM. AID 2235. purified PP1alpha, OMFP fluorescence. 320,000 compounds, 0.9% hits. P62136;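 active = inhibition above the mean inhibition of all tested compounds plus 3 SD, computed separately for each screening campaign, cut at about 15% in these data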
Myeloid diff 2: promotes myeloid progenitor differentiation. ER-HoxA9 myeloid progenitors, lysozyme-GFP differentiation, flow cytometry. calls only at 10 µM. 360,000 compounds, 1% hits. AID 624256;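 active = normalized GFP-positive differentiation at or above the plate's own cutoff, the solvent-only control mean plus 3 SD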;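 note: cells exposed to compound for four days before flow analysis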
CTSL1 counter: counter-screen for PFM18AAP inhibitors: inhibitors of F. hepatica cathepsin L1; 300,000 compounds, 0.49% hits; AID 1906; inhibition, % at 5.96 µM; recombinant F. hepatica cathepsin L1, Z-Leu-Arg-MCA fluorescence;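 active = inhibition above the mean of all tested compounds plus 3 SD, set per screening campaign, cut at about 17% in these data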;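 note: 0% = plate median of test compound wells and 100% = 1 µM Z-Phe-Ala-diazomethylketone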
PP5 primary: PP5 (human) phosphatase inhibition. purified PP5c, OMFP substrate fluorescence. P53041. 320,000 compounds, 0.18% hits. AID 1987. inhibition, % at 6.7 µM;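 active = inhibition above the campaign's mean inhibition across all tested compounds plus 3 SD, cut at about 9.5% in these data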;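 note: 0% = DMSO only and 100% = 100 µM cantharidin control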
Target sequence (P53041 whole entry, looked up): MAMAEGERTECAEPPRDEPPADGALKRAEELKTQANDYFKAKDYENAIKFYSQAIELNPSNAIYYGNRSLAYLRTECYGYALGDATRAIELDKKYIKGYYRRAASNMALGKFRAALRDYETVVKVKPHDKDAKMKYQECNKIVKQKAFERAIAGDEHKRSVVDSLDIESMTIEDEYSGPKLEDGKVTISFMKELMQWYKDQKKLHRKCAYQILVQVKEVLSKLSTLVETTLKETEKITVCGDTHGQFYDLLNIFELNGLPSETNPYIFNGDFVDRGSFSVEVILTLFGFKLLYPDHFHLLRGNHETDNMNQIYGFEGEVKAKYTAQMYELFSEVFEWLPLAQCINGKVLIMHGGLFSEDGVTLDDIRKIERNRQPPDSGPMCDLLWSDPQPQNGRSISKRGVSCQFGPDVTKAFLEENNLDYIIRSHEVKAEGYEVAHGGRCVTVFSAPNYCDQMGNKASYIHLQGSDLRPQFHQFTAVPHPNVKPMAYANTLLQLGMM
core dimer inh: HCV core protein dimerization inhibition | TR-FRET GST/Flag-core106 dimerization, 1536-well | inhibition, % at 5 µM | 300,000 compounds, 0.33% hits | AID 1899;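 active = inhibition above the mean of all tested compounds plus 3 SD, set per screening campaign, cut at about 45% in these data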
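Assay system: GST-tagged and Flag-tagged HCV core protein residues 1-106 / Times: compound-protein-antibody incubation 4 h at 22.5 °C / Signal: time-resolved FRET, ex 340 nm, em 617 and 671 nm / Evaluation: % inhibition based on acceptor/donor emission ratio / Benchmarks: wells lacking GST-core106 and wells with excess unlabelled core106 / Repeats: singlicate, one well per compound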
NadD block: blocks S. aureus nicotinate mononucleotide adenylyltransferase. purified NadD enzyme, colorimetric absorbance read-out. inhibition, % at 20 µM. 360,000 compounds, 0.78% hits. AID 602399; in the data active = inhibition above about 26%
PP1 confirm: human PP1 phosphatase inhibition, confirmation; shares compounds with PP1 inh; purified PP1alpha, OMFP substrate fluorescence; inhibition, % at 6.7 µM; 1,900 compounds, 52% hits;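 active = mean PP1 inhibition above a set limit taken from the earlier primary screen, cut at about 15% in these data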
PP5 inh counter: inhibits human PP5 phosphatase in PP1 counter-screen | shares compounds with PP1 inh | 1,900 compounds, 4% hits | purified PP5c, OMFP fluorescence | inhibition, % at 6.7 µM;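 active = mean PP5 inhibition over triplicate wells above about 9.5% taken from the earlier PP1 screen, limit read from the data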
NadD inh conf: confirmation of Staphylococcus aureus NadD inhibitors; shares compounds with NadD block; purified S. aureus NadD, colorimetric enzyme assay; inhibition, % at 20 µM; 2,000 compounds, 13% hits; AID 624309; in the data active = inhibition mostly above about 42%, no sharp cut-off; inactive = mostly below about 42%
Myeloid diff: compounds promoting myeloid differentiation | shares compounds with Myeloid diff 2 | ER-HoxA9 myeloid progenitors, GFP/Mac1 double-positive flow | calls only | 2,300 compounds, 2% hits | AID 651706;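 active = share of green or green-and-red cells above 9 and 9% in run 1 or 4 and 3% in run 2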
GFP autofluor: compound fluorescence in myeloid differentiation counter-screen. fluorescence response, % (concentration not given with the values). ER-HoxA9 myeloid progenitors, no estrogen, GFP autofluorescence flow cytometry; vehicle wells 0%, positive control 100%. 2,300 compounds, 7.4% hits. shares compounds with Myeloid diff 2;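 active = over 5% cells positive for green fluorescent reporter, or over 2% positive for both it and APC stain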;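 note: range taken on the double positive population between DMSO and positive control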
Numbers without * were called inactive; i = inactive; . = no result shown. Rows were chosen to be rich in hits. Some 3.1% of all compounds tested hit in one or more screens of this group.

SMILES	PP1 inh	Myeloid diff 2	CTSL1 counter	PP5 primary	core dimer inh	NadD block	PP1 confirm	PP5 inh counter	NadD inh conf	others
O=[N+]([O-])c1cc(/C=N/n2c(-c3ccncc3)n[nH]c2=S)ccc1Cl	25*	i	7	1	25	19	4	-2	.
CCN(CC)CCOC(=O)c1ccc(N/C=C(/C#N)c2nc(-c3ccc(OC)c(OC)c3)cs2)cc1	66*	i	2	2	16	17	35*	-1	.	Myeloid diff=i;GFP autofluor=0
COc1ccc(NC(=O)C[C@H]2C(=O)N(c3ccc(Br)cc3)C[C@@H]2C)cc1	.	i	.	.	.	0	.	.	.
Cc1cc(-c2ccc([N+](=O)[O-])cc2)nc2ccccc12	0	i	1	1	1	6	.	.	.
CCc1nnc(NS(=O)(=O)c2ccc(NC(=S)NC(=O)/C=C/c3ccc(F)cc3)cc2)s1	20*	i	0	3	24	31*	12	2	51*
COc1ccc(OC)c(/C=C/C(=O)OCC(=O)Nc2nnc(-c3ccccc3)o2)c1	33*	i	.	1	.	44*	28*	-2	60*
Cc1ccc(S(=O)(=O)c2nc(S(C)(=O)=O)sc2N2CCOCC2)cc1	1	i	-3	1	8	-3	.	.	.	Myeloid diff=i;GFP autofluor=0
CCOC(=O)c1sc2nc3c(SCC(=O)O)cc(C(=O)c4cc(F)ccc4O)cn3c(=O)c2c1C	61*	i	4	1	21	33*	48*	-3	34
Cc1ccc(-n2c(C)cc(/C=N/NC(=O)c3ccncc3)c2C)cc1	0	i	10	1	2	8	.	.	.
Cc1ccc(S(=O)(=O)NC(=O)C2(C)CCN2C(=O)CC2CCCCC2)nc1 (stereo not given)	.	i	.	.	.	-2	.	.	.
COc1ccc(NC(=S)NC(NC(=O)c2cccc(Cl)c2)C(Cl)(Cl)Cl)c([N+](=O)[O-])c1 (stereo not given)	18*	i	3	4	4	9	6	1	.
CCCCCCCCC[n+]1cccc2c3ccccc3ccc21	19*	.	11	-4	4	6	-11	-2	.
Cc1ccc(S(=O)(=O)c2cc3c(=O)n4ccccc4nc3n(Cc3ccco3)c2=N)cc1	21*	i	5	3	44	43*	5	1	26	Myeloid diff=i;GFP autofluor=0
CCCn1c(=O)c(C(=O)NNS(=O)(=O)c2ccc(Cl)cc2)c(O)c2ccccc21	22*	i	3	0	17	30*	16*	-4	24
O=C(Nc1ccc(Oc2ccc3c(c2)C(=O)N(c2ccc(O)cc2)C3=O)cc1)c1cccs1	22*	i	7	-2	10	34*	10	-5	-4
c1ccc(-c2ccc(C3=Nn4c(nnc4-c4cc(-c5ccccc5)n[nH]4)SC3)cc2)cc1	30*	i	-2	3	19	44*	33*	3	5
O=C(COc1ccccc1Cl)NCCNC(=O)c1ccncc1	-5	i	-4	1	3	1	.	.	.	Myeloid diff=i;GFP autofluor=0
COc1ccc(/C=C/C(=O)NC(=S)Nc2ccc(S(=O)(=O)N=C(N)N)cc2)cc1OC	20*	i	4	1	20	30*	23*	-2	-3
COc1cccc(N2CCN(C(=O)CCNS(=O)(=O)c3ccc(F)c(F)c3)CC2)c1	.	i	.	.	.	-1	.	.	.
Cc1cc2nc(-c3ccc(SCC(=O)Nc4ccc(S(=O)(=O)N5CCCC5)cc4)nc3)[nH]c2cc1C	35*	i	5	1	-62	40*	34*	-2	11
Cc1cccc2sc(NNC(=O)c3ccc(S(=O)(=O)N4CC(C)CC(C)C4)cc3)nc12 (stereo not given)	23*	i	2	3	26	58*	19*	0	54*

From PubChem BioAssay
